What was measured:
[1] = Stability in human microsomes assessed as unbound intrinsic clearance; assay type: ADME, Microsome
Summary of the method: (§1)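 Unbound intrinsic clearance measured in human and mouse liver microsomes, expressed in L/h/kg. Values are geometric means of at least two separate runs.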

[2] = Stability in mouse microsomes assessed as unbound intrinsic clearance; assay type: ADME, Microsome; summary of the method: as §1
[3] = molecular target: T1, Nuclear receptor ROR-gamma (Homo sapiens, UniProt P51449); assay: Inverse agonist activity at RORgamma in human CD4+ T cells assessed as inhibition of IL17A secretion after 72 hrs by ELISA; assay type: cell-based, CD4+ve Th
T1 sequence (P51449 whole entry): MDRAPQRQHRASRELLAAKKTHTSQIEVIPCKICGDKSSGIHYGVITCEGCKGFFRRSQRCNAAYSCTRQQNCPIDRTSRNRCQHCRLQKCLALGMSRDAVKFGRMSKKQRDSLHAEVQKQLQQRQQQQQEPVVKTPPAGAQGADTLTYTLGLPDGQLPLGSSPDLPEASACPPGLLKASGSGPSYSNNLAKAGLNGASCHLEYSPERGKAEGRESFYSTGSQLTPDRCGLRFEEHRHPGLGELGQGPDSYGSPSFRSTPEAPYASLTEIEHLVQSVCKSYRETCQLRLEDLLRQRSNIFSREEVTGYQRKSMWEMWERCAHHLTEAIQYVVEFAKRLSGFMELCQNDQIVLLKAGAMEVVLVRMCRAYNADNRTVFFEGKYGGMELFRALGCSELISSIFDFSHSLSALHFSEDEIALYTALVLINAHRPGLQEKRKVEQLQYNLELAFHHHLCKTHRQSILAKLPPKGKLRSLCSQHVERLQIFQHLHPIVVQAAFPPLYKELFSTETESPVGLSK

[4] = molecular target: T1, Nuclear receptor ROR-gamma; assay: Inverse agonist activity at pSG5GAL4-DBD/LBD fused human RORgamma receptor expressed in COS7 cells co-expressing 5 copies of GAL4 response element after 18 hrs by luciferase reporter gene based assay; assay type: cell-based
[5] = system: Mus musculus; assay: Immunosuppressive activity in po dosed PLP (139 to 151 residues)-induced experimental autoimmune encephalomyelitis mouse model assessed as incidence of disease administered twice starting from immunization relative to control; assay type: functional
Summary of the method: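 EAE induced in mice by immunization with proteolipid protein peptide PLP139-151; ascending paralysis develops 10–12 days post-immunization. Compound dosed orally b.i.d. starting from immunization. Disease onset/incidence scored relative to control.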

Row | SMILES | CL free [1] [mL/min/kg] | CL free [2] [mL/min/kg] | EC50 [3] [nM] | EC50 [4] [nM] | Activity [5] [%]
1 | CCN(c1ccc(C(O)(C(F)(F)F)C(F)(F)F)cc1)S(=O)(=O)c1ccccc1 |  |  | 930 | 1080 | 
2 | CNC(=O)[C@@H]1CCCN1S(=O)(=O)c1cccc(COc2cccc3c(C(F)(F)F)cc(C)nc23)c1 | 50 | 767 |  | > 10000 | 
3 | CNC(=O)[C@@H]1CCCN1S(=O)(=O)c1ccc(Cl)c(COc2cccc3c(-n4ccnc4)cc(C)nc23)c1Cl | 33 | 267 | 3000 | 1360 | 
4 | CNC(=O)[C@@H]1CCCN1S(=O)(=O)c1ccc(Cl)c(COc2cccc3c(OCc4ccccc4)cc(C)nc23)c1Cl | 467 | 1820 |  | 880 | 
5 | CNC(=O)[C@@H]1CCCN1S(=O)(=O)c1ccc(Cl)c(COc2cccc3c(-c4cncn4C)cc(C)nc23)c1Cl | 33 | 120 | 1390 | 1510 | 
6 | CNC(=O)[C@@H]1CCCN1S(=O)(=O)c1ccc(Cl)c(COc2cccc3c(-n4ccnc4)cc(C(C)C)nc23)c1Cl | 33 | 130 |  | 520 | 
7 | CNC(=O)[C@@H]1CCCN1S(=O)(=O)c1ccc(Cl)c(COc2cccc3c(-c4ccccn4)cc(C)nc23)c1Cl | 183 | 733 |  |  | 
8 | CNC(=O)[C@@H]1CCCN1S(=O)(=O)c1ccc(Cl)c(COc2cccc3c(-c4ccncc4)cc(C)nc23)c1Cl | 217 | 550 |  |  | 
9 | Cc1cc(C(F)(F)F)c2cccc(OCc3c(Cl)ccc(S(=O)(=O)N4CC[C@@H](N(C)C)C4)c3Cl)c2n1 | 167 | 867 |  | 910 | 
10 | CNC(=O)[C@@H]1CCCN1S(=O)(=O)c1ccc(Cl)c(COc2cccc3c(OCc4ccccc4)cc(C(C)C)nc23)c1Cl | 667 | 1220 |  |  | 
11 | CCCCCCCCc1ccc(CCC(N)(CO)CO)cc1 [FINGOLIMOD] |  |  |  |  | 0
12 | Cc1cc(C(F)(F)F)c2cccc(OCc3c(Cl)ccc(S(=O)(=O)N4CCCCC4)c3Cl)c2n1 | 233 | 1000 |  |  | 
13 | Cc1cc(C(F)(F)F)c2cccc(OCc3c(Cl)ccc(S(=O)(=O)N4CCC(C#N)CC4)c3Cl)c2n1 | 433 | 1720 |  | 760 | 
14 | Cc1cc(C(F)(F)F)c2cccc(OCc3c(Cl)ccc(S(=O)(=O)N4CCC[C@H]4C(=O)O)c3Cl)c2n1 | 8.3 | 13 |  | 1390 | 
15 | CNC(=O)[C@@H]1CCCN1S(=O)(=O)c1ccc(Cl)c(COc2cccc3c(-c4nccn4C)cc(C)nc23)c1Cl | 120 | 917 |  | > 10000 | 
16 | Cc1cc(C(F)(F)F)c2cccc(OCc3c(Cl)ccc(S(=O)(=O)N4CCCC4)c3Cl)c2n1 | 233 | 967 |  |  | 
17 | CNC(=O)[C@@H]1CCCN1S(=O)(=O)c1ccc(Cl)c(COc2cccc3c(C(F)(F)F)cc(C)nc23)c1Cl | 250 | 1380 |  |  | 
18 | Cc1cc(C(F)(F)F)c2cccc(OCc3c(Cl)ccc(S(=O)(=O)N4CCC[C@H]4CO)c3Cl)c2n1 | 250 | 1630 | 830 | 960 | 

The remaining molecules from weak to strong by EC50 [4], led by results:

Row | CL free [1] [mL/min/kg] | CL free [2] [mL/min/kg] | EC50 [3] [nM] | EC50 [4] [nM] | SMILES | Activity [5] [%]
19 | 167 | 12600 | 470 | 440 | Cc1cc(C(F)(F)F)c2cccc(OCc3c(Cl)ccc(S(=O)(=O)N4CCC[C@H]4C(N)=O)c3Cl)c2n1 | 
20 | 367 | 1080 |  | 390 | Cc1cc(C(F)(F)F)c2cccc(OCc3c(Cl)ccc(S(=O)(=O)N4CCC(CCO)CC4)c3Cl)c2n1 | 
21 | 300 | 1280 | 210 | 350 | CCc1cc(C(F)(F)F)c2cccc(OCc3c(Cl)ccc(S(=O)(=O)N4CCC[C@H]4C(=O)NC)c3Cl)c2n1 | 
22 |  |  | 890 | 320 | CNC(=O)[C@@H]1CCCN1S(=O)(=O)c1ccc(Cl)c(COc2cccc3c(-c4ccccc4)cc(C)nc23)c1Cl | 
23 | 333 | 633 | 1830 | 220 | CNC(=O)[C@@H]1CCCN1S(=O)(=O)c1ccc(Cl)c(COc2cccc3c(-c4ccncc4)cc(C(C)C)nc23)c1Cl | 
24 | 317 | 933 |  | 220 | Cc1cc(C(F)(F)F)c2cccc(OCc3c(Cl)ccc(S(=O)(=O)N4C[C@@H](C)O[C@@H](C)C4)c3Cl)c2n1 | 
25 | 17 | 130 | 3320 | 170 | CNC(=O)[C@@H]1CCCN1S(=O)(=O)c1ccc(Cl)c(COc2cccc3c(-n4ccnc4)cc(C(F)(F)F)nc23)c1Cl | 
26 | 500 | 1630 | 770 | 170 | CNC(=O)[C@@H]1CCCN1S(=O)(=O)c1ccc(Cl)c(COc2cccc3c(C(F)(F)F)cc(C(C)C)nc23)c1Cl | 
27 | 450 | 1620 | 160 | 160 | COC[C@@H]1CCCN1S(=O)(=O)c1ccc(Cl)c(COc2cccc3c(C(F)(F)F)cc(C)nc23)c1Cl | 
28 | 233 | 700 | 1010 | 100 | CNC(=O)[C@@H]1CCCN1S(=O)(=O)c1ccc(Cl)c(COc2cccc3c(-c4cccnc4)cc(C)nc23)c1Cl | 

Source: ChEMBL document CHEMBL4665652, “Discovery of novel quinoline sulphonamide derivatives as potent, selective and orally active RORγ inverse agonists” (Bioorg Med Chem Lett, 2019)
